Active and inactive are the calls of the source. The rule behind the calls is not given here.
Experiments:
[1] = test system: HeLa; assay: Induction of apoptosis in human HeLa cells assessed as viable cells at 5 uM after 12 hrs by Annexin V-FITC/propidium iodide staining-based flow cytometric analysis (reference value: 91.02%); assay type: functional; conditions: read-out: Activity
[2] = test system: HeLa; assay: Induction of apoptosis in human HeLa cells assessed as viable cells at 0.1 uM after 12 hrs by Annexin V-FITC/propidium iodide staining-based flow cytometric analysis (reference value: 91.02%); assay type: functional; conditions: read-out: Activity
[3] = test system: HeLa; assay: Induction of apoptosis in human HeLa cells assessed as late apoptotic cells at 1 uM after 12 hrs by Annexin V-FITC/propidium iodide staining-based flow cytometric analysis (reference value: 2.32%); assay type: functional
[4] = test system: HeLa; assay: Cell cycle arrest in human HeLa cells assessed as decrease in cyclin B1 protein expression up to 5 uM after 12 hrs by Western blot analysis; assay type: functional, cell-based
In short: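 HeLa cells treated 12 h (0.1, 1, 5 μM for apoptosis proteins); lysed in Tris pH 7.5/NP-40/SDS buffer with protease inhibitors, equal protein on 10% SDS-PAGE, PVDF, 5% BSA block, primary antibodies overnight at 4 °C, β-actin loading control; mean ± SD.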

[5] = test system: HeLa; assay: Cell cycle arrest in human HeLa cells assessed as accumulation at S phase at 1 uM after 12 hrs by propidium iodide staining-based flow cytometric analysis (reference value: 5.74%); assay type: functional
In short: (§1)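 HeLa cells exposed 12 h to 1 or 5 μM compound diluted from DMSO (DMSO control), fixed, stained with propidium iodide; DNA content measured by flow cytometry and G1, S, G2/M fractions calculated from the DNA histogram.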

[6] = molecular target: T1, Aurora kinase A (Homo sapiens) (UniProt O14965); assay: Inhibition of Aurora A phosphorylation at Thr288 residue in human HeLa cells at <10 nM after 12 hrs by ELISA; assay type: cell-based
T1 sequence (whole entry): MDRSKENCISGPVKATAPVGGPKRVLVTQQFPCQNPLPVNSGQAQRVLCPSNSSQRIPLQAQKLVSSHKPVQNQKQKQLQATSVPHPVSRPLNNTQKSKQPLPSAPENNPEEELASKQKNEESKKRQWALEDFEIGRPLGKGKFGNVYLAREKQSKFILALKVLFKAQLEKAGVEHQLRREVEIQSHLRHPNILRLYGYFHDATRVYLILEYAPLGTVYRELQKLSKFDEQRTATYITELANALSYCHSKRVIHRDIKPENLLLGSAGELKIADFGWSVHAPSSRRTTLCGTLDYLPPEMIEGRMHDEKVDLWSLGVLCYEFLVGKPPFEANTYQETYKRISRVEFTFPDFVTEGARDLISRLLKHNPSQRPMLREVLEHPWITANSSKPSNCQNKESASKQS
In short: (§2)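 HeLa cells grown 12 h in 6-well dishes with compound diluted from DMSO at several concentrations; whole-cell lysate captured on anti-Aurora A or B antibody-coated wells, HRP-labelled detection, TMB substrate, stopped with sulphuric acid, absorbance at 450 nm.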

[7] = test system: HeLa; assay: Induction of apoptosis in human HeLa cells assessed as necrotic cells at 0.1 uM after 12 hrs by Annexin V-FITC/propidium iodide staining-based flow cytometric analysis (reference value: 5.92%); assay type: functional
[8] = test system: HeLa; assay: Induction of apoptosis in human HeLa cells assessed as necrotic cells at 5 uM after 12 hrs by Annexin V-FITC/propidium iodide staining-based flow cytometric analysis (reference value: 5.92%); assay type: functional
[9] = test system: HeLa; assay: Cell cycle arrest in human HeLa cells assessed as accumulation at G1 phase at 5 uM after 12 hrs by propidium iodide staining-based flow cytometric analysis (reference value: 70.68%); assay type: functional; in short: as §1
[10] = species: Homo sapiens; assay: Selectivity ratio of IC50 for Aurora B (unknown origin) to IC50 for Aurora A (unknown origin)
[11] = test system: HepG2; assay: Antiproliferative activity against human HepG2 cells after 48 hrs by MTT assay; assay type: functional; conditions: HepG2, 48 h
In short: (§3)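 MTT assay: cells attached 4–6 h at 37 °C, 5% CO2, then exposed 48 h to graded concentrations from DMSO stocks; 5 mg/mL MTT added for 4 h, formazan dissolved in DMSO, absorbance at 490 nm. GI50 from log plot of percent of control versus concentration; mean of three independent experiments.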

[12] = test system: A549; assay: Antiproliferative activity against human A549 cells after 48 hrs by MTT assay; assay type: functional; conditions: A549, 48 h; in short: as §3
[13] = molecular target: T2, Aurora kinase B (Homo sapiens, UniProt Q96GD4); assay: Inhibition of Aurora B phosphorylation at Thr232 residue in human HeLa cells at <10 nM after 12 hrs by ELISA; assay type: cell-based; in short: as §2
[14] = molecular target: T2, Aurora kinase B; assay: Inhibition of Aurora B phosphorylation at Thr232 residue in human HeLa cells after 12 hrs by Western blot analysis; assay type: cell-based
In short: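 HeLa cells given 0, 1.25, 2.5 or 5.0 μM for 12 h; lysates in buffer with phosphatase and protease inhibitors, 10% SDS-PAGE western blot probed for phospho-Aurora A Thr288, phospho-Aurora B Thr232 and total Aurora A/B, β-actin loading control; band levels as mean ± SD versus control.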

[15] = test system: HeLa; assay: Disruption of spindle formation in human HeLa cells assessed as formation of abnormal mitotic spindles at 0.1 to 1 uM after 24 hrs by DAPI staining based immunofluorescence microscopic analysis; assay type: functional, cell-based
In short: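 HeLa cells on coverslips treated 24 h (0.1 or 1 μM; DMSO control); fixed in 4% paraformaldehyde, permeabilised in 0.1% Triton X-100 with 2% BSA, anti-α-tubulin overnight at 4 °C, FITC secondary 2 h room temperature, DAPI for DNA; confocal imaging.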

[16] = test system: HeLa; assay: Cell cycle arrest in human HeLa cells assessed as accumulation at S phase at 5 uM after 12 hrs by propidium iodide staining-based flow cytometric analysis (reference value: 5.74%); assay type: functional; in short: as §1

T2 sequence (Q96GD4 whole entry): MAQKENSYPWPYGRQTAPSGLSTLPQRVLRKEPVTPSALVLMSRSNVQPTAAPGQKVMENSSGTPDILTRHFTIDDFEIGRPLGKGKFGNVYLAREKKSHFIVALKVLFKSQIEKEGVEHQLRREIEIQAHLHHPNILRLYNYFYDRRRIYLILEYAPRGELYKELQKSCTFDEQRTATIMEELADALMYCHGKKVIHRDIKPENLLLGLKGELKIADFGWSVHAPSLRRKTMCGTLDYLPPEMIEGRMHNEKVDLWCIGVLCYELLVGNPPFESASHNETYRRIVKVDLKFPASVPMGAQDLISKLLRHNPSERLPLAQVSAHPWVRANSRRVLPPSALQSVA

## CC1(C)CC(NC(=O)c2ccc(Nc3ncc(F)c(Nc4ccc(C(=O)Nc5ccccc5Cl)cc4)n3)cc2)CC(C)(C)N1[O]
[1]
  viability at 5 µM: 67.7%
[2]
  viability at 0.1 µM: 90.3%
[3]
  Activity: 8.06%
[4]
  Activity: Active
[5]
  Activity: 11.33%
[6]
  inhibition: inactive
[7]
  Activity: 5.63%
[8]
  Activity: 10.75%
[9]
  Activity: 39.67%
[10]
  Ratio IC50: 42
[11]
  GI50: 1200 nM
[12]
  GI50: 1100 nM
[13]
  inhibition: inactive
[14]
  inhibition: Dose-dependent effect
[15]
  Activity: Active
[16]
  Activity: 0%
